Experimental data gathered from unrelated publications.
Each line is one published result; the experiments were not run side by side.
Target: Ephrin type-B receptor 1 (EPHB1, Homo sapiens, UniProt P54762)

O=C1Nc2ccc(Cl)cc2C1=Cc1cc(Cl)c(O)c(Cl)c1
remaining signal (cell-free assay; 0.5 µM): 91%

COc1cc2ncnc(Nc3ccc(Oc4ccccc4)cc3C)c2cc1OC
inhibition (enzyme activity, inhibitor; 1 µM): 6%

Cc1ccc(Nc2nccc(N(C)c3ccc4c(C)n(C)nc4c3)n2)cc1S(N)(=O)=O
inhibition (enzyme activity, inhibitor; 0.3 µM): 8%

C[C@@H]1CN(c2cc(-c3n[nH]c4ccc(OC5(C)CC5)cc34)ncn2)C[C@H](C)O1
remaining binding (cell-free assay, competition with immobilised ligand; 0.1 µM): 83%

CC(C)(O)[C@H]1CC[C@H](Nc2ccc3ncc(-c4cccc(C(F)(F)F)c4)n3n2)CC1
remaining activity (enzyme activity, inhibitor; 1 µM): 85%

Cn1c(=O)n(-c2ccc(C(C)(C)C#N)cc2)c2c3cc(-c4cnc5ccccc5c4)ccc3ncc21
remaining activity (enzyme activity, inhibitor; 10 µM): 133%

COc1cc(/C=C/C(=O)CC(=O)/C=C/c2ccc(O)c(OC)c2)ccc1O
activity vs control (enzyme activity, inhibitor; 1 µM): 100%

C=CC(=O)Nc1cc(Nc2nccc(Nc3cc(Cl)c(F)cc3C(C)(C)O)n2)c(OC)cc1N1CC[C@@H](N(C)C)C1
inhibition (enzyme activity, inhibitor; 1 µM): 24%

CC(C)(C)c1nc(-c2cccc(NS(=O)(=O)c3c(F)cccc3F)c2F)c(-c2ccnc(N)n2)s1
remaining activity (enzyme activity, inhibitor, radiometric; 1 µM): 94%

CNCc1ccccc1-c1csc([C@@H](C)Nc2nc(C)nc3cc(OC)c(OC)cc23)c1
remaining binding (cell-free assay, competition with immobilised ligand; 1 µM): 100%

CC/C(=N\NC(=O)NCc1cccc(O)c1)c1ccc(O)c(C)c1O
inhibition (enzyme activity, inhibitor; 0.1 µM): -1%

Cc1nccc(COC(=O)N2C[C@@H]3[C@@H](CNC(=O)c4ccc5[nH]nnc5c4)[C@@H]3C2)n1
remaining binding (cell-free assay, competition with immobilised ligand; 1 µM): 95%

CNC(=O)c1cc(Oc2ccc(NC(=O)Nc3ccc(Cl)c(C(F)(F)F)c3)cc2)ccn1
remaining signal (cell-free assay; 0.5 µM): 102%

Cc1ccc(C(=O)NCc2ccsc2)cc1C#Cc1cn(C(C)C)c2ncnc(N)c12
activity vs control (enzyme activity, inhibitor; 1 µM): 12%

CC(C)CC(=O)N1CCc2nc(-c3ccc(Br)cc3)nc(N(C)Cc3ccccc3)c2C1
remaining binding (cell-free assay, competition with immobilised ligand; 0.1 µM): 100%

CCN(CC)CCNC(=O)c1c(C)[nH]c(/C=C2\C(=O)Nc3ccc(F)cc32)c1C
inhibition (enzyme activity, inhibitor; 10 µM): 91%

CCCOc1ccc(OC)c(F)c1C(=O)c1ccc(C(=O)N[C@@H]2CNC[C@H]2NC(=O)c2ccc3[nH]ncc3c2)cc1
remaining activity (enzyme activity, inhibitor; 10 µM): 42%

CCC(=N\O)/C(C)=C/c1ccc(F)cc1
remaining binding (cell-free assay, competition with immobilised ligand; 1 µM): 100%

COc1cc(-c2cc(-c3ccc(N4CCNCC4)cc3)cnc2C)cc(OC)c1OC
inhibition (enzyme activity, inhibitor; 0.1 µM): 5%

O=C(Nc1cnn(-c2csc(C(=O)NC3COC3)c2)c1)Nc1ccccc1Cl
remaining activity (enzyme activity, inhibitor; 5 µM): 100%

Cc1noc([C@H]2C[C@@H](c3ccc(C(F)(F)F)cc3)CN(C(=O)N3CCS(=O)(=O)C3)C2)n1
remaining binding (cell-free assay, competition with immobilised ligand; 1 µM): 100%

O=C1NC(=O)c2cc(Nc3ccc(F)cc3)c(Nc3ccc(F)cc3)cc21
remaining signal (cell-free assay; 0.5 µM): 103%

COc1cc(Cl)c(C(=O)N[C@@H](CN[C@H]2CC[C@@H](N)CC2)Cc2ccc(C#N)cc2)cc1-c1ccc(CN[C@H](C)c2ccc(C)cc2)o1
remaining activity (enzyme activity, inhibitor; 1 µM): 122%

CNC(=O)c1cc2c(Oc3ccc(NC(=O)C4(C(=O)Nc5ccc(F)cc5)CC4)cc3)ccnc2cc1OC
inhibition (enzyme activity, inhibitor, radiometric; 1 µM): 99%

O=C(NC[C@@H]1[C@H]2CN(C(=O)OCc3cc(C(F)(F)F)cc(C(F)(F)F)c3)C[C@@H]12)c1ccc2[nH]nnc2c1
remaining binding (cell-free assay, competition with immobilised ligand; 1 µM): 100%

CS(=O)(=O)CCNCc1ccc(-c2ccc3ncnc(Nc4ccc(OCc5cccc(F)c5)c(Cl)c4)c3c2)o1
remaining signal (cell-free assay; 0.5 µM): 104%

CC(=O)c1c(NS(C)(=O)=O)c2cc(-c3ccc(Cl)cc3)c(-c3ccc(Cl)cc3Cl)nc2n(C)c1=O
remaining binding (cell-free assay, competition with immobilised ligand; 1 µM): 100%

COc1cc(Nc2cnc(C#N)c(O[C@H](C)CN(C)C)n2)ncc1-c1cnn(C)c1
remaining activity (enzyme activity, inhibitor, radiometric; 10 µM): 71%
